Results as given in ChEMBL document CHEMBL1131139, “Synthesis and antibacterial activity of ketolides (6-O-methyl-3-oxoerythromycin derivatives): a new class of antibacterials highly potent against macrolide-resistant and -susceptible respiratory pathogens” (1998).
In brackets after ≈: the same amount, converted by molar mass.

Key:
Haemophilus [1] = assay: In vitro inhibitory activity against Haemophilus AmpR (37); format: functional
Mus musculus [2] = assay: In Vivo evaluation for its effective dose against Haemophilus influenzae (351TO19 AmpR beta (-)); format: functional
In short: (§1)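 Male Charles River CD1 mice, 20-22 g, 10 per dose group, infected intraperitoneally with 0.5 mL diluted overnight broth culture (physiological buffer or 5% hog mucine) at 10-100 times the minimal lethal dose. Compound suspended in carboxymethylcellulose, 0.5 mL given orally immediately and 4 h postinfection. Survival followed 8-10 days; ED50 (unitary dose protecting 50% from death) by Litchfield-Wilcoxon probit method.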

Mus musculus [3] = assay: In Vivo evaluation for its effective dose against Haemophilus influenzae (351GR1); format: functional; in short: as §1
Haemophilus [4] = assay: In vitro inhibitory activity against Haemophilus AmpS (43); format: functional
Mus musculus [5] = assay: In Vivo evaluation for its effective dose against Haemophilus influenzae (351RD7 AmpR beta (+)); format: functional; in short: as §1
Mus musculus [6] = assay: In Vivo evaluation for its effective dose against Streptococcus pneumoniae (032UC1); format: functional; in short: as §1
[7] = system: Staphylococcus epidermidis; assay: In vitro inhibitory activity against Staphylococcus epidermidis (EryRi 012GO11i); format: functional
In short: (§2)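 Two-fold agar dilution on Mueller-Hinton agar (pH 7.4). Inoculum from overnight plate cultures suspended in Mueller-Hinton broth, adjusted to 10^9 CFU/mL, diluted 1:200 and spotted by multipoint inoculator at about 10^4 CFU/spot. Plates incubated 37 °C for 20 h. MIC taken as lowest concentration with no visible growth.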

Streptococcus sp [8] = assay: In vitro inhibitory activity against Streptococci EryRi (98)
Mus musculus [9] = assay: In Vivo evaluation for its effective dose against Staphylococcus aureus (011GO25 EryRi.; format: functional; in short: as §1
Staphylococcus aureus [10] = assay: In vitro inhibitory activity against Staphylococcus aureus (EryRc 011CB20); format: functional; in short: as §2
Mus musculus [11] = assay: In Vivo evaluation for its effective dose against Staphylococcus aureus (011UC4).; format: functional; in short: as §1
Streptococcus pneumoniae [12] = assay: In vitro inhibitory activity against Streptococcus pneumoniae (EryRi 030SJ5i); format: functional; in short: as §2
Streptococcus pneumoniae [13] = assay: In vitro inhibitory activity against Streptococcus pneumoniae (032UC1); format: functional; in short: as §2
Mus musculus [14] = assay: In Vivo evaluation for its effective dose against Streptococcus pneumoniae (030MV2 EryRc); format: functional; in short: as §1
Mus musculus [15] = assay: In Vivo evaluation for its effective dose against Streptococcus pneumoniae (030Cr29 EryRc); format: functional; in short: as §1
Staphylococcus aureus [16] = assay: In vitro inhibitory activity against Staphylococcus aureus (EryRi 011GO25i); format: functional; in short: as §2
Haemophilus influenzae [17] = assay: In vitro inhibitory activity against Haemophilus influenzae (351HT3); format: functional; in short: as §2
Staphylococcus sp. [18] = assay: In vitro inhibitory activity against Staphylococci EryRc (13); format: functional
Streptococcus sp [19] = assay: In vitro inhibitory activity against Streptococci EryRi (98); remark: listed apart in the source
Streptococcus sp [20] = assay: In vitro inhibitory activity against Streptococci EryR (27)
[21] = In vitro inhibitory activity against Pneumococci EryRc (34); format: functional
Escherichia coli = assay: In vitro inhibitory activity against Escherichia coli (250 UC5); format: functional; in short: as §2
Streptococcus pneumoniae [22] = assay: In vitro inhibitory activity against Streptococcus pneumoniae (EryRc 030SJ1); format: functional; in short: as §2
Streptococcus sp [23] = assay: In vitro inhibitory activity against Streptococci EryR (27); remark: listed apart in the source
Staphylococcus aureus [24] = assay: In vitro inhibitory activity against Staphylococcus aureus (011UC4); format: functional; in short: as §2
Mus musculus [25] = assay: In Vivo evaluation for its effective dose against Streptococcus pneumoniae (030SJ6 EryRc); format: functional; in short: as §1
Enterococcus = assay: In vitro inhibitory activity against enterococci EryRi (19); format: functional
Mus musculus [26] = assay: In Vivo evaluation for its effective dose against Streptococcus pneumoniae (030RO1 EryRi); format: functional; in short: as §1
Mus musculus [27] = assay: In Vivo evaluation for its effective dose against Streptococcus pneumoniae (030SJ1 EryRc); format: functional; in short: as §1
Haemophilus influenzae [28] = assay: In vitro inhibitory activity against Haemophilus influenzae (351CB12); format: functional; in short: as §2
Streptococcus pyogenes = assay: In vitro inhibitory activity against Streptococcus pyogenes (02A1UC1); format: functional; in short: as §2
Staphylococcus sp. [29] = assay: In vitro inhibitory activity against Staphylococci EryRi (65); format: functional
[30] = In vitro inhibitory activity against Pneumococci PenR (65); format: functional
Mus musculus [31] = assay: In Vivo evaluation for its effective dose against Streptococcus pyogenes (02A1UC1); format: functional; in short: as §1

Compound: CC1(C)S[C@@H]2[C@H](NC(=O)[C@H](N)c3ccccc3)C(=O)N2[C@H]1C(=O)O [AMPICILLIN]
- MIC50 (Haemophilus [1]): 1.2 µg/mL (≈ 3.43 µM)
- MIC90 (Haemophilus [1]): 1 µg/mL (≈ 2.86 µM)
- ED50 (Mus musculus [2]): 39 mg/kg
- ED50 (Mus musculus [3]): 5.5 mg/kg
- MIC50 (Haemophilus [4]): 0.3 µg/mL (≈ 0.859 µM)
- MIC90 (Haemophilus [4]): 0.6 µg/mL (≈ 1.72 µM)
- ED50 (Mus musculus [5]): > 600 mg/kg

Compound: CC[C@H]1OC(=O)[C@H](C)[C@@H](O[C@H]2C[C@@](C)(OC)[C@@H](O)[C@H](C)O2)[C@H](C)[C@@H](O[C@@H]2O[C@H](C)C[C@H](N(C)C)[C@H]2O)[C@](C)(OC)C[C@@H](C)C(=O)[C@H](C)[C@@H](O)[C@]1(C)O [CLARITHROMYCIN]
- ED50 (Mus musculus [6]): > 50 mg/kg
- MIC50 (Haemophilus [1]): 2.5 µg/mL (≈ 3.34 µM)
- MIC90 (Haemophilus [1]): 10 µg/mL (≈ 13.4 µM)
- MIC [7]: 40 µg/mL (≈ 53.5 µM)
- MIC50 (Streptococcus sp [8]): 40 µg/mL (≈ 53.5 µM)
- ED50 (Mus musculus [9]): > 100 mg/kg
- ED50 (Mus musculus [2]): 600 mg/kg
- MIC (Staphylococcus aureus [10]): 40 µg/mL (≈ 53.5 µM)
- ED50 (Mus musculus [3]): 346 mg/kg
- MIC50 (Haemophilus [4]): 1.2 µg/mL (≈ 1.6 µM)
- MIC90 (Haemophilus [4]): 5 µg/mL (≈ 6.68 µM)
- ED50 (Mus musculus [11]): 12.6 mg/kg
- MIC (Streptococcus pneumoniae [12]): 40 µg/mL (≈ 53.5 µM)
- MIC (Streptococcus pneumoniae [13]): 0.04 µg/mL (≈ 0.0535 µM)
- ED50 (Mus musculus [14]): > 100 mg/kg
- ED50 (Mus musculus [15]): > 100 mg/kg
- MIC (Staphylococcus aureus [16]): 40 µg/mL (≈ 53.5 µM)
- MIC (Haemophilus influenzae [17]): 2.5 µg/mL (≈ 3.34 µM)
- MIC50 (Staphylococcus sp. [18]): 40 µg/mL (≈ 53.5 µM)
- MIC90 (Staphylococcus sp. [18]): 40 µg/mL (≈ 53.5 µM)
- MIC90 (Streptococcus sp [19]): 40 µg/mL (≈ 53.5 µM)
- MIC90 (Streptococcus sp [20]): 40 µg/mL (≈ 53.5 µM)
- MIC50 [21]: 40 µg/mL (≈ 53.5 µM)
- MIC90 [21]: 40 µg/mL (≈ 53.5 µM)
- MIC (Escherichia coli): 40 µg/mL (≈ 53.5 µM)
- ED50 (Mus musculus [5]): 109 mg/kg
- MIC (Streptococcus pneumoniae [22]): 40 µg/mL (≈ 53.5 µM)
- MIC50 (Streptococcus sp [23]): 1.2 µg/mL (≈ 1.6 µM)
- MIC (Staphylococcus aureus [24]): 0.3 µg/mL (≈ 0.401 µM)
- ED50 (Mus musculus [25]): > 100 mg/kg
- MIC50 (Enterococcus): 1.2 µg/mL (≈ 1.6 µM)
- MIC90 (Enterococcus): 10 µg/mL (≈ 13.4 µM)
- ED50 (Mus musculus [26]): > 100 mg/kg
- ED50 (Mus musculus [27]): > 100 mg/kg
- MIC (Haemophilus influenzae [28]): 2.5 µg/mL (≈ 3.34 µM)
- MIC (Streptococcus pyogenes): 0.08 µg/mL (≈ 0.107 µM)
- MIC50 (Staphylococcus sp. [29]): 40 µg/mL (≈ 53.5 µM)
- MIC90 (Staphylococcus sp. [29]): 40 µg/mL (≈ 53.5 µM)
- MIC50 [30]: 0.3 µg/mL (≈ 0.401 µM)
- MIC90 [30]: 40 µg/mL (≈ 53.5 µM)
- ED50 (Mus musculus [31]): 16 mg/kg
